These results are taken from ChEMBL document CHEMBL4706614, “Design, synthesis and biological evaluation of novel naphthoquinone-4-aminobenzensulfonamide/carboxamide derivatives as proteasome inhibitors” (Eur J Med Chem, 2021).

For assay [1], the system named is MCF7. As to the kind of experiment: Antiproliferative activity against human MCF7 cells assessed as cell viability after 48 hrs MTT assay. In kind it is functional, cell-based. To be noted: MCF7, 48 h. An outline of the steps:
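MTT:medium (1:9) added 4 h at 37°C, formazan dissolved in DMSO, absorbance 570 nm. DMSO solvent control; triplicate; IC50 = concentration inhibiting 50% of viability.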
A general note: Tetrazolium assays rely on reduction of a dye to a coloured formazan, in cell work by metabolically active cells.

For assay [2], the target named is T1, Proteasome Macropain subunit MB1 (Homo sapiens) (UniProt P28074).
T1 sequence (whole entry): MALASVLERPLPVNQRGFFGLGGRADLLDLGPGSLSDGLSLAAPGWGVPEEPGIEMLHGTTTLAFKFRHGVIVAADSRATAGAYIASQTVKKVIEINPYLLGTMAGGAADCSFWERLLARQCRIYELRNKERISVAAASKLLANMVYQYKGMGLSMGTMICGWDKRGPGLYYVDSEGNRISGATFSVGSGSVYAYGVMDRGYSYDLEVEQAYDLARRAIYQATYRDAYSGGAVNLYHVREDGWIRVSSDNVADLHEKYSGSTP
Nature of the assay: Inhibition of chymotrypsin-like activity 20S proteasome beta subunit 5 of human MCF7 cells using fluorogenic substrate Suc-LLVY-AMC at 10 uM after 1 hr by fluorescence analysis relative to control. In kind it is cell-based. The method, boiled down:
(§1)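 Screen at 10 µM: MCF-7 lysates (sucrose/HEPES/MgCl2/EDTA buffer, 1 mM DTT) preincubated 10 min in 225 mM Tris pH 7.8, 7.5 mM MgOAc, 7.5 mM MgCl2, 45 mM KCl, 1 mM DTT; compound 1 h at 37 °C, then substrate 1 h at 37 °C; AMC release ex 360/em 460 nm versus DMSO; MG-132 positive control.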

Assay [3] deals with T2, Proteasome component C5 (Homo sapiens) (UniProt P20618).
T2 sequence (whole entry): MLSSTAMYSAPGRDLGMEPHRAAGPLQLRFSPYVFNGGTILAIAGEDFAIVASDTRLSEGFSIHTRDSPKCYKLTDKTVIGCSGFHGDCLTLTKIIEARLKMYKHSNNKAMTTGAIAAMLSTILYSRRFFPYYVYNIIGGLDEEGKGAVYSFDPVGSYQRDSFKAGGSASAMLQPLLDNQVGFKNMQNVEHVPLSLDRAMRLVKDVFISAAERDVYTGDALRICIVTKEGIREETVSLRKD
As to the kind of experiment: Inhibition of caspase-like activity 20S proteasome beta subunit 1 of human MCF7 cells using fluorogenic substrate Z-LLE-AMC at 10 uM after 1 hr by fluorescence analysis relative to control. In kind it is cell-based. The method, boiled down:
as §1

The target of assay [4] is Proteasome Macropain subunit (Homo sapiens) (UniProt P49721). Nature of the assay: Inhibition of trypsin-like activity 20S proteasome beta subunit 2 of human MCF7 cells using fluorogenic substrate Boc-LRR-AMC at 10 uM after 1 hr by fluorescence analysis relative to control. The class given is cell-based. The method, boiled down:
as §1

Molecules are shown by their SMILES. pIC50: −log10 of the molar value. Activity calls are given as the source filed them. The rule behind the calls is not given here. Residues, ends and D or L forms follow the SMILES beside them. *: point of attachment. Cbz = O=C(OCc1ccccc1)*

Proteasome Macropain subunit (Homo sapiens), sequence (P49721 whole entry): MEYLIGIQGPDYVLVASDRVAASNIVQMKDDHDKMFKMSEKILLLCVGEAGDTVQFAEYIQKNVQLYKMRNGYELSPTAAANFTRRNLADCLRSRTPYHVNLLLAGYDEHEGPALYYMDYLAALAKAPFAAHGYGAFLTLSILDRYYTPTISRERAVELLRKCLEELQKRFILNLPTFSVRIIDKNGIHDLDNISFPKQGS

Usually pIC50 stands for −log10 of the IC50, conventionally taken in molar units. As a reminder, the inhibition is how much of the control response was suppressed. As for `O=C(Nc1nccs1)c1ccc(NC2=C(Cl)C(=O)c3ccccc3C2=O)cc1`, the pIC50 in assay [1] is 5.42. Further, the inhibition in assay [2] came to 19.6%; in assay [3], 3.59%. For the same compound, in assay [4], the inhibition entry was “inactive”.
For `Cc1cccnc1NC(=O)c1ccc(NC2=C(Cl)C(=O)c3ccccc3C2=O)cc1` the same measures were 5.36, 11.4%, 9.52% and “inactive”.
Consider `O=C1C(Cl)=C(Nc2ccc(S(=O)(=O)Nc3ccccc3Cl)cc2)C(=O)c2ccccc21`, for which the pIC50 in assay [1] is 5.59. For the same compound, the inhibition in assay [2] was 3.25%; in assay [3] it was 1.21%; in assay [4] it was 6.29%.
For `O=C1C(Cl)=C(Nc2ccc(S(=O)(=O)N3CCOCC3)cc2)C(=O)c2ccccc21` the same measures were 5.74, 10.8%, 16.2% and 2.76%.
For `Cc1csc(NC(=O)c2ccc(NC3=C(Cl)C(=O)c4ccccc4C3=O)cc2)n1` the same measures were 5.61, 22.3%, 7.76% and 7.11%.
On to `O=C(Nc1cccc2ccccc12)c1ccc(NC2=C(Cl)C(=O)c3ccccc3C2=O)cc1`, for which the pIC50 in assay [1] is 5.32. Besides, the inhibition in assay [2] worked out at 16.9%; in assay [3] it was 16.7%; in assay [4], 4.41%.
In the same order, the values of `CC(C)c1ccccc1NS(=O)(=O)c1ccc(NC2=C(Cl)C(=O)c3ccccc3C2=O)cc1` are 5.27, 20%, 11.5% and 17.1%.
In the same order, the values of `O=C1C(Cl)=C(Nc2ccc(S(=O)(=O)Nc3ccccc3[N+](=O)[O-])cc2)C(=O)c2ccccc21` are 5.40, 17.3%, 14.2% and 21.3%.
In the same order, the values of `O=C1C(Cl)=C(Nc2ccc(S(=O)(=O)Nc3cccc([N+](=O)[O-])c3)cc2)C(=O)c2ccccc21` are 5.66, 23.5%, 7.44% and 19.4%.
As to `Cc1ccc(NC(=O)c2ccc(NC3=C(Cl)C(=O)c4ccccc4C3=O)cc2)nc1`, the pIC50 in assay [1] was 5.38. For the same compound, the inhibition in assay [2] stood at 22%; in assay [3], 7.42%. Besides, the inhibition entry in assay [4] is “inactive”.
In the case of `O=C(Nc1ccncc1)c1ccc(NC2=C(Cl)C(=O)c3ccccc3C2=O)cc1`, the pIC50 in assay [1] was 4.68. Moreover, the inhibition in assay [2] came to 8.96%; in assay [3] it was 7.87%; in assay [4], 2.43%.
For `Cc1ccc(NS(=O)(=O)c2ccc(NC3=C(Cl)C(=O)c4ccccc4C3=O)cc2)nc1` the same measures were 5.75, 10.1%, “inactive” and 11.6%.
In the same order, the values of `O=C1C(Cl)=C(Nc2ccc(S(=O)(=O)Nc3cccc(Cl)c3)cc2)C(=O)c2ccccc21` are 5.68, 28.8%, 14.2% and 24.5%.
For `O=C(Nc1cccc(Cl)c1)c1ccc(NC2=C(Cl)C(=O)c3ccccc3C2=O)cc1` the same measures were 4.78, 21.6%, 11.7% and 27.6%.
Take `COc1cccc2c1C(=O)c1c(O)c3c(c(O)c1C2=O)C[C@@](O)(C(=O)CO)C[C@@H]3O[C@H]1C[C@H](N)[C@H](O)[C@H](C)O1` [DOXORUBICIN]: in assay [1], the pIC50 was 6.03.
Turning to `O=C(Nc1ccccc1)c1ccc(NC2=C(Cl)C(=O)c3ccccc3C2=O)cc1`, the pIC50 in assay [1] was 4.81. The inhibition turned out to be 4.03% in assay [2], 10.7% in assay [3] and 3.19% in assay [4].
For `Cc1cccc(NC(=O)c2ccc(NC3=C(Cl)C(=O)c4ccccc4C3=O)cc2)c1`, the pIC50 in assay [1] was 4.84. The values for the inhibition in assay [2], in assay [3] and in assay [4] were 14.6%, 15.1% and 3.39%, respectively.
Take `O=C(Nc1ccc(Cl)cc1)c1ccc(NC2=C(Cl)C(=O)c3ccccc3C2=O)cc1`: the negative-log IC50 (pIC50) in assay [1] was 5.34. Besides, the inhibition came to 15.8% in assay [2] and 1.55% in assay [4]. For the same compound, the inhibition result in assay [3] was “inactive”.
In the same order, the values of `O=C(Nc1ccc(Cl)cn1)c1ccc(NC2=C(Cl)C(=O)c3ccccc3C2=O)cc1` are 5.21, 19.4%, “inactive” and 8.55%.
For `Cc1ccnc(NC(=O)c2ccc(NC3=C(Cl)C(=O)c4ccccc4C3=O)cc2)c1` the same measures were 5.76, 16.6%, “inactive” and 8.37%.
In the same order, the values of `COc1cc(NS(=O)(=O)c2ccc(NC3=C(Cl)C(=O)c4ccccc4C3=O)cc2)cc(OC)c1` are 5.66, 20%, 22.7% and 12%.
Consider `CC(C)c1ccccc1NC(=O)c1ccc(NC2=C(Cl)C(=O)c3ccccc3C2=O)cc1`, for which, in assay [1], the negative logarithm of the IC50 (pIC50) is 5.58. For the same compound, the inhibition in assay [2] is 17.2%; in assay [3] it was 9.94%. Besides, the inhibition result in assay [4] is “inactive”.
Take `Cc1csc(NS(=O)(=O)c2ccc(NC3=C(Cl)C(=O)c4ccccc4C3=O)cc2)n1`: the pIC50 in assay [1] is 5.37. Moreover, the values for the inhibition in assay [2], in assay [3] and in assay [4] were 24.8%, 15.4% and 21%, respectively.
For `O=C(Nc1cccnc1)c1ccc(NC2=C(Cl)C(=O)c3ccccc3C2=O)cc1` the same measures were 5.22, 16.3%, 1.2% and “inactive”.
In the same order, the values of `Cc1cccnc1NS(=O)(=O)c1ccc(NC2=C(Cl)C(=O)c3ccccc3C2=O)cc1` are 5.72, 14.8%, 9.01% and 13%.
Turning to `O=C1C(Cl)=C(Nc2ccc(S(=O)(=O)Nc3cccnc3Cl)cc2)C(=O)c2ccccc21`, the negative logarithm of the IC50 (pIC50) in assay [1] is 5.33. Moreover, the inhibition in assay [2] came out at 22.4%; in assay [3], 11.2%; in assay [4], 22.1%.
For `O=C1C(Cl)=C(Nc2ccc(S(=O)(=O)Nc3ccc(Br)cc3)cc2)C(=O)c2ccccc21` the same measures were 5.47, 22.2%, 10% and 23.8%.
For the compound `CC(C)C[C@@H](C=O)NC(=O)[C@H](CC(C)C)NC(=O)[C@H](CC(C)C)NC(=O)OCc1ccccc1` (Cbz-Leu-Leu-Leu-aldehyde), the inhibition in assay [2] stood at 38.2%; in assay [3], 18.4%; in assay [4], 51.4%.
Consider `O=C1C(Cl)=C(Nc2ccc(S(=O)(=O)Nc3ccc([N+](=O)[O-])cc3)cc2)C(=O)c2ccccc21`, for which the pIC50 in assay [1] is 5.55. Moreover, the figures for the inhibition in assay [2], in assay [3] and in assay [4] were 26%, 14.1% and 22.7%, respectively.
In the same order, the values of `Cc1ccnc(NS(=O)(=O)c2ccc(NC3=C(Cl)C(=O)c4ccccc4C3=O)cc2)c1` are 5.68, 11.7%, 3.35% and 7.26%.
